Assay results pooled from the literature.
Each line is one published result; the experiments were not run side by side.
Target: Sodium-dependent serotonin transporter (SLC6A4, Homo sapiens, UniProt P31645)

CN1CCN(CCCOc2ccc(=O)n(-c3ccc(Cl)c(Cl)c3)n2)CC1 — inhibition (ligand displacement; 1 µM): 21.7%
O=C1N=C(N2CCCCN2)S/C1=C\c1ccc(F)cc1O — inhibition (ligand displacement; radioligand; 10 µM): < 10%
N#Cc1cc(Cn2c(N3CCCC3)nc3ccccc32)ccc1F — inhibition (ligand displacement; 10 µM): -16.9%
COc1cc(NC(C)=O)c(Cl)cc1C(=O)Nc1nccs1 — inhibition (cell-free assay; 10 µM): -12.3%
CCCNc1nc2ccccc2n1Cc1ccc(Cl)cc1 — inhibition (ligand displacement; 10 µM): -8.27%
CN(C)CCCN1c2ccccc2CCc2ccccc21 — inhibition (transporter uptake; inhibitor; radiometric; COS-7; 4 nM): 19.6%
O=C(c1ccc(Cl)cc1)N(Cc1ccccc1)C1CCCCC1 — inhibition (cell-free assay; 10 µM): -7.1%
CCN(Cc1ccccc1C(F)(F)F)C(=O)C1CCN(S(=O)(=O)c2ccc3[nH]ncc3c2)CC1 — inhibition (ligand displacement; radioligand; 10 µM): 2%
CCN(CC)c1ccc(C2Nc3ccc(C(=O)c4ccccc4)cc3NC3=C2C(=O)CC(C)(C)C3)cc1 (stereo not shown) — inhibition (ligand displacement; radioligand; 10 µM): 57%
COc1ccc(-n2nc(OCCCN3CCCCC3)ccc2=O)cc1 — inhibition (ligand displacement; 1 µM): 43.6%
